Data reported in PubChem BioAssay AID602266 (Broad Institute, 2012).
Results filed as inconclusive are left out. The source made the active and inactive calls.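 The calls were made as follows: active = compounds whose fitted half-maximal inhibition dose is at most double their top valid tested dose; inconclusive = flat curve with 30 to 70% inhibition, or poor fit; inactive = the rest.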

What was measured:
[1] = reduction of heat-induced Hsp90aa mRNA, dose response, orthogonal assay for HSF1 inhibitor project, NIH-3T3 cells, RT-qPCR, cherry-pick (AID 602266); details: NIH-3T3 HGL cells, heat shock, Hsp90aa mRNA qPCR; at 26 µM (top of the series)
Outline: (§1)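 Assay system: HGL cells, NIH-3T3 mouse fibroblasts with HSE-driven GFP/luciferase construct. Timing: overnight plating, 90-min compound pretreatment, 90-min heat shock, 1-h recovery. Signal: Two-step multiplex TaqMan RT-qPCR.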

[2] = system: NIH-3T3 HGL cells, heat shock, Hsp90aa mRNA qPCR; assay: as above
Outline: as §1

Compound | activity change, negative = inhibition [1] | AC50 [2] [nM]
CC(C)(C)c1ccc(/C=N/Nc2cccc(C(=O)O)c2)cc1 | 12.9% (inactive) | –
Cc1cccc(-n2ncc3c(N(C)C4CCCCC4)ncnc32)c1 | 27% (inactive) | –
Cc1nc(SCC(=O)Nc2nc3ccccc3s2)c(C#N)c(C)c1C | 7.25% (inactive) | –
Cc1ccc(/C=N/Nc2ccc(C(=O)O)cc2)s1 | 32.5% (inactive) | –
C(=N\Nc1nc2ccccc2s1)/c1ccccn1 | 82.6% (inactive) | –
C[C@@H]1C[C@H]2[C@@H]3CCC4=CC(=O)C=C[C@]4(C)[C@@]3(F)[C@@H](O)C[C@]2(C)[C@@]1(O)C(=O)CO | 6.93% (inactive) | –
C[C@]12C=CC(=O)C=C1CC[C@@H]1[C@@H]2[C@@H](O)C[C@@]2(C)[C@H]1CC[C@]2(O)C(=O)CO | 4.41% (inactive) | –
O=C(CN1C(=O)c2ccccc2S1(=O)=O)c1ccc2c(c1)OCCCO2 | 13.4% (inactive) | –
CCC(=O)O[C@]1(C(=O)CCl)[C@@H](C)C[C@H]2[C@@H]3CCC4=CC(=O)C=C[C@]4(C)[C@@]3(F)[C@@H](O)C[C@@]21C | 30.2% (inactive) | –
CC(=O)OCC(=O)[C@@]12OC(C)(C)O[C@@H]1CC1C3C[C@H](F)C4=CC(=O)C=CC4(C)[C@@]3(F)C(O)CC12C (stereo not given in full) | -1.11% (inactive) | –
Cc1c(-c2nc(-c3ccc(C(C)(C)C)cc3)no2)n(C)oc1=O | 18.8% (inactive) | –
CC12CCC(=O)C=C1CCC1C2C(O)CC2(C)C1CCC2(O)C(=O)CO (stereo not given) | 4.01% (inactive) | –
CC(C)Sc1nc(SCC(=O)NCc2ccco2)c2c3c(sc2n1)COC(C)(C)C3 | 52.6% (inactive) | –
CC(=O)[C@@]1(O)C(C)CC2C3C=C(C)C4=Cc5c(cnn5-c5ccccc5)C[C@]4(C)C3C(O)C[C@@]21C (stereo not given in full) | 97.3% (inactive) | –
CN(C(=O)OC(C)(C)C)c1ccc(-c2nc3ccccc3s2)cc1 | 46.6% (inactive) | –
O=c1c2ccccc2sc2ccc(C#CC3(O)CCCCC3)cc12 | 49.4% (inactive) | –
O=C(Nc1ccc(F)cc1F)c1cc2nc3c(c(C(F)(F)F)n2n1)CCCC3 | 2.56% (inactive) | –
CC1CCCN(c2ncnc3c2cnn3-c2ccc(Cl)cc2)C1 (stereo not given) | 28.9% (inactive) | –
CC1CCN(c2ccc(-c3cccc(NC(=O)C(F)(F)F)c3)nn2)CC1 | 37.6% (inactive) | –
CCOc1ccc(OCc2cccc(C(=O)N/N=C/c3cccnc3)c2)cc1 | 37.3% (inactive) | –
N#CCCCC#Cc1ccc2c(c1)COc1c3ccccc3nn1-2 | 65.7% (inactive) | –
COC(=O)c1ccccc1NC(=O)c1ccc(-c2ccc(Br)cc2)o1 | 4.07% (inactive) | –
O=[N+]([O-])c1nn(-c2ccc3c(c2)OCCO3)n(O)c1=Nc1ccccc1 | 29% (inactive) | –
CC1=C(C(=O)OCc2ccc3c(c2)OCO3)C(c2ccc(F)cc2)NC(=O)N1 (stereo not given) | – | 1390
CCS(=O)(=O)N1Cc2ccccc2CC1C(=O)Nc1nc2ccccc2s1 (stereo not given) | 33.2% (inactive) | –
